Source: PubChem (The Scripps Research Institute Molecular Screening Center)
LEDGF integ inh: blocks HIV-1 LEDGF/p75-dependent DNA integration; TR-FRET IN-LEDGF/p75 DNA integration, Eu/Cy5; inhibition, % at 3.7 µM; 370,000 compounds, 0.64% hits;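 active = inhibition above the screen-wide mean plus 3 SD, cut at about 13% in these data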;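 note: signal is the Cy5 over europium emission ratio at 671 and 618 nm; 0% = plate median of compound wells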
UHRF1 MBD2 ctr: UHRF1 methyl-DNA binding inhibition. UHRF1 binding to methylated oligo, TR-FRET. inhibition, % at 4.4 µM. 370,000 compounds, 0.75% hits. AID 687016; in the data active = inhibition above about 21%;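 note: UHRF1 SRA domain binding a hemimethylated CpG hairpin DNA probe; 0% = median of test compound wells and 100% = reference inhibitor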
TDP2 absorb: blocks human TDP2 phosphodiesterase activity; inhibition, % at 12.8 µM; O95551; 370,000 compounds, 0.34% hits; recombinant TDP2, T5PNP hydrolysis, p-nitrophenol absorbance 415 nm;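 active = inhibition above the mean of all tested compounds plus 3 SD, set per campaign, cut at about 25% in these data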;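 note: 0% = DMSO with enzyme and 100% = buffer with substrate but no TDP2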
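System: recombinant human TDP2 / Amount: 120 nM TDP2 per well / Also added: 5 mM T5PNP chromogenic substrate / Doses: 12.8 µM single point, 1% DMSO / Incubation: 2 h at 37 °C / Detection: p-Nitrophenol epi absorbance / Evaluation: % inhibition relative to enzyme-containing and enzyme-free wells / Repeats: singlicate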
MBD2 DNA inh: inhibitors of human MBD2 binding to methylated oligonucleotide; Q9UBB5; TR-FRET; inhibition, % at 4.4 µM; 370,000 compounds, 0.31% hits; AID 686964; in the data active = inhibition above about 13%
Target sequence (Q9UBB5 whole entry, looked up): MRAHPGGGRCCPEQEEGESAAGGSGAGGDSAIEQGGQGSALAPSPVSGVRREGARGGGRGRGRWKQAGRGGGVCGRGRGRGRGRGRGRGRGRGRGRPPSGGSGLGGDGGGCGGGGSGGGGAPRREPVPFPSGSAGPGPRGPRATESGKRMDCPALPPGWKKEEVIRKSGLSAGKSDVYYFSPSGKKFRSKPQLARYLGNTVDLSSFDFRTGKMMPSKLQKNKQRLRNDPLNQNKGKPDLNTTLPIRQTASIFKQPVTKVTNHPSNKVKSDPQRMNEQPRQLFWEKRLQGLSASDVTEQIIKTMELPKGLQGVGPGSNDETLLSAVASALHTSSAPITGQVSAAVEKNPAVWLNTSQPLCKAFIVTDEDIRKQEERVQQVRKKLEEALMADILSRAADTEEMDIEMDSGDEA
IN multimer act: activates HIV-1 integrase multimerization in LEDGF counter-screen; shares compounds with LEDGF integ inh; TR-FRET HIV-1 integrase multimerization, biochemical; activation, % at 7.7 µM; 2,000 compounds, 17% hits; in the data active = activation above about 8.9%
TRFRET interf: TR-FRET optical interference, LEDGF/p75 integration counter-screen | shares compounds with LEDGF integ inh | TR-FRET optical interference counterscreen, HIV-1 IN multimerization | inhibition, % at 7.7 µM | 2,000 tested, under 10 active;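 active = inhibition above the mean over all tested compounds plus 3 SD, which no compound reached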;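 note: 0% = integrase with antibodies and DMSO and 100% = antibodies without integrase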
IN-LEDGF confirm: confirmation of HIV-1 LEDGF/p75-dependent integration inhibitors | inhibition, % at 3.7 µM | shares compounds with LEDGF integ inh | TR-FRET LEDGF/p75-dependent HIV-1 integration, biochemical | 2,000 compounds, 36% hits | AID 1053136; in the data active = inhibition above about 14%
* hit, by the source's call; . = not tested or not shown. Only some compounds are listed: those with a hit (about 1.6% of all), similar ones and a draw of the others.

SMILES	LEDGF integ inh	UHRF1 MBD2 ctr	TDP2 absorb	MBD2 DNA inh	IN multimer act	TRFRET interf	IN-LEDGF confirm
CC(=O)Nc1ccc2c(COC(=O)CC3Sc4ccccc4NC3=O)cc(=O)oc2c1 (stereo not drawn)	14*	15	9	6	21*	-107	14*
CSc1ccc(Oc2cccc3c2S(=O)(=O)N(C2CC2)C[C@@H](COCc2ccccc2)O3)cc1C	1	-2	-1	0	.	.	.
Fc1ccc(CNC(=S)Nc2cccc(Cl)c2)cc1	15*	-4	-1	-1	-1	4	-1
Nc1nc2c(ncn2[C@@H]2O[C@H](C(=O)NCCCN3CCCC3=O)[C@@H](O)[C@H]2O)c(=O)[nH]1	-3	1	1	2	.	.	.
CN(C)c1ccc(N/C=C/C(=O)c2ccco2)cc1	38*	6	16	-4	11*	-41	7
N#Cc1nc(COc2ccccc2Cl)oc1N1CCCC1	19*	8	4	7	1	-4	-7
CCOc1ccc(CC(=O)N/N=C/c2cccnc2)cc1OCC	70*	-4	7	-3	2	-10	0
Cc1ccc(NC(=O)C(=O)NCC2CCCO2)cc1C (stereo not drawn)	78*	-2	-2	-1	0	1	-3
CCCCCCCCN1CCS(=O)(=O)N(Cc2ccc(Cl)cc2)C(C(=O)OC)C1 (stereo not drawn)	1	-2	-2	3	.	.	.
CCCCN1CCS(=O)(=O)N(Cc2cn(Cc3cccc(Cl)c3)nn2)C(C(=O)OC)C1 (stereo not drawn)	1	0	2	-3	.	.	.
COc1ccc(/C=C2\C(=O)NC(=O)c3ccccc32)cc1OC	30*	6	63*	-8	16*	-62	65*
CCOC(=O)C1=C(C)NC(=O)CC1c1cc2c(cc1[N+](=O)[O-])OCO2 (stereo not drawn)	22*	1	-2	-3	1	-7	2
COc1ccc2c(c1)C(c1ccc(C)o1)=NNC(c1cccnc1)=N2	19*	1	-9	-3	1	-4	-4
Brc1cccc(Cn2ccc3ccc(-c4ccc5ccn(Cc6cccc(Br)c6)c5c4)cc32)c1	-5	-3	5	1	.	.	.
CCCCNC(=O)C1c2ccccc2OCC(=O)N1Cc1ccccc1 (stereo not drawn)	3	2	-5	1	.	.	.
CN(CCc1ccccc1)C(=O)c1ccc(NC(=O)Cc2cccc(NC(=O)C3CCN(C(=O)c4ccccc4)CC3)c2)cc1	21*	1	0	-1	-3	13	1
CCOC(=O)[C@]12CCCCC/C=C\1N(CCc1ccc(Cl)cc1)C(=O)[C@H]2CC(=O)N1CCC(c2ccccc2)CC1	0	0	4	0	.	.	.
C[C@H](O)[C@@H]1CN2CCc3c([nH]c4cccc(-c5ccccc5)c34)[C@@H]2C[C@@H]1N(C)CC1CCCCC1	3	0	-1	-6	.	.	.
Cn1c(=O)c2c(nc(NN=C3CCCC3)n2C)n(C)c1=O	19*	2	6	-1	6	-33	10
COC(=O)c1cc2c(c3c4cc(OC)ccc4n(S(=O)(=O)c4cccc(C)c4)c13)C(=O)N(Cc1ccc(N(C)C)cc1)C2	-1	-2	9	-2	.	.	.
C[C@H](CO)N1C[C@H](C)[C@H](CN(C)C(=O)c2ccccn2)Oc2cc(C#Cc3ccc(F)cc3)ccc2S1(=O)=O	-1	18	2	4	.	.	.
O=P(O)(O)COc1ccccc1P(=O)(c1ccccc1)c1ccccc1	19*	0	7	-3	-2	13	0
COc1ccc(C(=O)CSc2nnc(-c3ccco3)c(-c3ccco3)n2)cc1	15*	3	11	3	13*	-47	41*
O=C(CCc1ccccc1)N[C@H]1C(=O)CCC[C@]12C(=O)N(Cc1ccccc1)c1ccccc12	3	-1	-1	-2	.	.	.
CC1CN(C)C(C)C/C1=N\Oc1ccc([N+](=O)[O-])cc1 (stereo not drawn)	-2	-1	6	-3	.	.	.
SMILES	LEDGF integ inh	UHRF1 MBD2 ctr	TDP2 absorb	MBD2 DNA inh	IN multimer act	TRFRET interf	IN-LEDGF confirm
N#CCSc1ccccc1NC(=O)COc1ccc(-c2nnco2)cc1	14*	0	-1	3	-2	8	-5
COc1ccc2c(c1OC)C(=O)OC2	-2	0	-9	6	.	.	.
CCCCCCCn1c(NC(=O)CC)nc2ccccc21	23*	-1	5	-1	0	-1	31*
CCOC(=O)c1c2ccc(OCC(=O)NN)cc2n2ccccc12	23*	11	4	1	3	-14	6
O=C1/C(=C/c2ccco2)Oc2c1ccc(O)c2CN1CCCCC1	22*	14	6	1	13*	-65	23*
Cc1ccc(Nc2ccc(N)cc2S(=O)(=O)O)cc1	19*	3	1	-1	10*	-36	2
Cn1c(SCC(=O)N2CCOCC2)nnc1-c1ccncc1	0	-1	-5	1	.	.	.
FC(F)(F)c1cccc(OCCOCCn2cncn2)c1	21*	2	2	0	-2	12	11
COc1ccc(CCNC(=O)c2cc(Cl)nc3ccccc23)cc1	15*	0	-13	-2	1	-3	-8
CCCCNC(=O)NS(=O)(=O)c1ccc(NC(=O)CSc2ncnc3scc(-c4ccc(C)cc4)c23)cc1	3	-3	3	6	.	.	.
Cc1coc2c1c(C)cc1oc(=O)c(CC(=O)NCC(=O)NCC(=O)O)c(C)c12	0	-4	1	-6	.	.	.
Cc1ccc(-c2ccc(=O)n(CC(=O)NCCCN3CCCCC3C)n2)cc1 (stereo not drawn)	24*	1	-14	2	0	-1	-2
Cc1ccc(C)c(Nc2ccc(C(=O)NCCc3ccccc3)cn2)c1	37*	-1	7	-3	1	-5	9
O=C(CSc1nccc(=O)[nH]1)N1N=C2/C(=C/c3ccco3)CCCC2C1c1ccco1 (stereo not drawn)	37*	14	-4	10	2	-9	19*
CN1C(=O)C[C@@](C#N)(C(=O)NCc2ccccc2)[C@H]1c1ccccc1	-2	-1	-2	-6	.	.	.
COC(=O)C1=C(C)N(Cc2ccc(Cl)cc2)C(=S)NC1c1ccc(Br)cc1 (stereo not drawn)	-3	0	1	3	.	.	.
O=C(CSc1nnc(COc2ccccc2)n1Cc1ccco1)NCc1ccco1	28*	11	-11	1	5	-23	19*
COc1cccc(-c2cc(CNC(=O)[C@H]3O[C@@H](n4cnc(C(N)=O)n4)[C@H](O)[C@@H]3O)no2)c1	5	0	-12	-9	.	.	.
Cc1cccc(CSC2=NCCN2C(=O)c2ccc(S(=O)(=O)N(C)C)cc2)c1	-3	1	1	1	.	.	.
O=C(c1cc(Br)cc(Br)c1)N1CCC(Oc2cccnc2)CC1	-4	3	-4	3	.	.	.
